Values after ≈ are worked out from the molar mass of the structure shown. Active and inactive are the calls of the source. No cut-off for these calls is given here.
How the values were obtained:
Bacillus anthracis [1] = assay: Antibacterial activity against Bacillus anthracis Sterne by broth microdilution method; type: functional
Staphylococcus aureus [2] = assay: Antibacterial activity against Staphylococcus aureus Smith by broth microdilution method; type: functional
DnaC helicase = molecular target: T1, DnaC helicase (Staphylococcus aureus, UniProt Q9AQH7); assay: Inhibition of Staphylococcus aureus Smith DNA helicase DnaC assessed as strand unwinding after 30 mins by FRET assay
T1 sequence (Q9AQH7 whole entry): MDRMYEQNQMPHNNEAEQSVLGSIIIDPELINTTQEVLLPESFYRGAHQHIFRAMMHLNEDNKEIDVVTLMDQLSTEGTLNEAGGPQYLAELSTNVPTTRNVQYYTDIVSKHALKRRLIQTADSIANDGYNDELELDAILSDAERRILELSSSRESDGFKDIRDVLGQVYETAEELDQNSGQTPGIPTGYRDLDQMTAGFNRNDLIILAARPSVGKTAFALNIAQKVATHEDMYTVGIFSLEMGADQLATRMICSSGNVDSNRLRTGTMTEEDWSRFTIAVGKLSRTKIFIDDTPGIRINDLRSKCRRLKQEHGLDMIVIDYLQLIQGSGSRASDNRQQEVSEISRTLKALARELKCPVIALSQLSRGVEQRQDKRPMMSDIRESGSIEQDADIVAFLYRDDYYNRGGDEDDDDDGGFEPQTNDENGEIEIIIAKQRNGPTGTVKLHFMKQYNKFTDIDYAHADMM

HeLa = assay: Cytotoxicity against human HeLa cells by MTT assay; type: cell-based
Bacillus anthracis [3] = assay: Antibacterial activity against permeabilized polA-deficient Bacillus anthracis Sterne assessed as inhibition of DNA replication by cell based assay; type: functional, organism-based
How it was run: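 ATP-dependent DNA replication measured in permeabilized ΔpolA B. anthracis Sterne cells by a modified Brown et al. method, testing whether compounds block an intact replisome.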

[4] = system: Geobacillus stearothermophilus; assay: Antibacterial activity against Bacillus stearothermophilus ATCC 12980 by broth microdilution method; type: functional
Bacillus subtilis [5] = assay: Antibacterial activity against Bacillus subtilis BD54 by broth microdilution method; type: functional
Staphylococcus aureus [6] = assay: Antibacterial activity against Staphylococcus aureus ATCC 25923 by broth microdilution method; type: functional
Enterococcus faecalis [7] = assay: Antibacterial activity against Enterococcus faecalis ATCC 29212 by broth microdilution method; type: functional
Enterococcus faecalis [8] = assay: Antibacterial activity against vancomycin-resistant Enterococcus faecalis ATCC 51575 by broth microdilution method; type: functional
Priestia megaterium = assay: Antibacterial activity against Bacillus megaterium ATCC 12872 by broth microdilution method; type: functional
Bacillus licheniformis = assay: Antibacterial activity against Bacillus licheniformis ATCC 14580 by broth microdilution method; type: functional; conditions: DSM 13=ATCC 14580
Bacillus thuringiensis = assay: Antibacterial activity against Bacillus thuringiensis ATCC 10792 by broth microdilution method; type: functional
Bacillus cereus = assay: Antibacterial activity against Bacillus cereus ATCC 4342 by broth microdilution method; type: functional
[9] = Selectivity ratio of IC50 for Staphylococcus aureus Smith DNA helicase DnaC to IC50 for Bacillus anthracis DNA helicase DnaB
Bacillus subtilis [10] = assay: Inhibition of Bacillus subtilis DNA gyrase up to 50 uM by gel mobility assay
How it was run: (§1)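 B. subtilis DNA gyrase activity measured by a published gel mobility assay; compounds tested up to 50 μM.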

Staphylococcus aureus [11] = assay: Antibacterial activity against methicillin-resistant Staphylococcus aureus isolate 1094 by broth microdilution method; type: functional
Escherichia coli [12] = assay: Antibacterial activity against Escherichia coli 700 expressing […] gene by broth microdilution method; type: functional
Escherichia coli [13] = assay: Antibacterial activity against TolC deficient Escherichia coli 701 by broth microdilution method; type: functional
[14] = Inhibition of Bacillus subtilis DNA gyrase by gel mobility assay; how it was run: as §1
Bacillus subtilis [15] = assay: Inhibition of Bacillus subtilis class C DNA polymerase 3
How it was run: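 B. subtilis Pol IIIC polymerase assay in 96-well format on DNase-activated chromosomal DNA substrate, which needs no helicase function.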

Bacillus anthracis [16] = assay: Inhibition of single strand DNA-stimulated ATPase activity of Bacillus anthracis DNA helicase DnaB at 100 uM
How it was run: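 ssDNA-stimulated ATPase of B. anthracis helicase assayed with 100 μM inhibitor, 0.5 mM ATP and 200 pmole M13mp19 single-stranded DNA.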

Bacillus anthracis [17] = assay: Inhibition of Bacillus anthracis DNA helicase DnaB by competitive inhibition assay in presence of ATP
How it was run: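 Helicase FRET unwinding kinetics with B. anthracis enzyme, varying both ATP (0.625, 1.25, 2.5 mM and higher) and inhibitor concentrations; analysed by Dixon plot (1/V vs [I]).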

Bacillus anthracis [18] = assay: Inhibition of Bacillus anthracis DNA helicase DnaB by Lineweaver-Burke plot analysis in presence of DNA substrate
How it was run: (§2)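 FRET strand-unwinding assay with purified B. anthracis helicase, 6-FAM/BHQ1 annealed 60-mer duplex, pH 7.9 Tris, 2 mM MgCl2, 25 mM NaCl, 0.01% Triton X-100, 2.5 mM ATP, room temperature 30 min. Oligo substrate and inhibitor concentrations varied; Ki taken from a Dixon plot.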

[19] = Inhibition of Bacillus anthracis DNA helicase DnaB by Dixon plot analysis in presence of annealed oligonucleotide substrate; how it was run: as §2
Bacillus anthracis [20] = assay: Antibacterial activity against Bacillus anthracis Sterne at 4 times MIC within 5.5 hrs; type: functional, organism-based

| SMILES | MIC (Bacillus anthracis [1]) | MIC (Staphylococcus aureus [2]) | IC50 (DnaC helicase) | CC50 (HeLa) | IC50 (Bacillus anthracis [3]) | other results |
| --- | --- | --- | --- | --- | --- | --- |
| Cc1ccc(C)n1-c1ccc(SCC(=O)O)cc1 | > 100 µM | > 100 µM | 4 µM | > 100 µM | – | – |
| COc1cc(/C=C2\SC(=S)N(c3cccc(C(F)(F)F)c3)C2=O)cc(OC)c1O | > 100 µM | > 100 µM | 4 µM | > 100 µM | 95 µM | – |
| Oc1ccc(O)c(-c2ccc(-c3nnc(S)o3)o2)c1 | 25 µM (≈ 6.91 µg/mL) | > 100 µM | > 100 µM | 66 µM | > 100 µM | – |
| COc1cc(/C=C2\SC(=S)N(c3cccc(Cl)c3)C2=O)cc(OC)c1O | > 100 µM | > 100 µM | 3 µM | > 100 µM | 30 µM | – |
| Cc1c(CCC(=O)O)c(=O)oc2c(C)c(OCc3cccc4ccccc34)ccc12 | 6 µM (≈ 2.41 µg/mL) | > 100 µM | 65 µM | 6 µM | 107 µM | MIC [4]: 5 mg/L (≈ 12.4 µM); MIC (Bacillus subtilis [5]): 15.1 mg/L (≈ 37.5 µM); MIC (Staphylococcus aureus [6]): 2.5 mg/L (≈ 6.21 µM); MIC (Enterococcus faecalis [7]): > 40 mg/L; MIC (Enterococcus faecalis [8]): > 40 mg/L; MIC (Priestia megaterium): > 40 mg/L; MIC (Bacillus licheniformis): 2.5 mg/L (≈ 6.21 µM); MIC (Bacillus thuringiensis): 2.5 mg/L (≈ 6.21 µM); MIC (Bacillus cereus): 2.5 mg/L (≈ 6.21 µM); Ratio IC50 [9]: 2; inhibition (Bacillus subtilis [10]): inactive; MIC (Staphylococcus aureus [11]): 5 mg/L (≈ 12.4 µM); MIC (Escherichia coli [12]): > 40 mg/L; MIC (Escherichia coli [13]): > 40 mg/L |
| COc1cc(/C=C2\SC(=S)N(c3ccc(Cl)cc3)C2=O)cc(OC)c1O | > 100 µM | > 100 µM | 2 µM | > 100 µM | 73 µM | – |
| Cn1c(SCc2cc(=O)oc3cc(O)c(O)cc23)nc2ccccc21 | 55 µM (≈ 19.5 µg/mL) | 23 µM (≈ 8.15 µg/mL) | 15 µM | 35 µM | 100 µM | Ratio IC50 [9]: 2 |
| COc1ccc(Nc2nc(N)nc(-c3cc4ccccc4o3)n2)cc1 | > 100 µM | > 100 µM | 21 µM | 4 µM | > 100 µM | – |
| Cc1ccc(C)n1-c1ccc(C(=O)O)c(O)c1 | 50 µM (≈ 11.6 µg/mL) | 50 µM (≈ 11.6 µg/mL) | – | > 100 µM | > 100 µM | – |
| COc1cc(/C=C2\SC(=S)N(c3ccc([N+](=O)[O-])cc3)C2=O)cc(OC)c1O | > 100 µM | > 100 µM | 0.7 µM | 11 µM | – | – |
| CO[C@@H]1[C@@H](OC(=O)c2ccc(C)[nH]2)[C@@H](O)[C@@H](Oc2ccc3c(O)c(NC(=O)c4c[nH]c(C(=O)Nc5c(O)c6ccc(O[C@H]7OC(C)(C)[C@H](OC)[C@@H](OC(=O)c8ccc(C)[nH]8)[C@H]7O)c(C)c6oc5=O)c4C)c(=O)oc3c2C)OC1(C)C [COUMERMYCIN] | – | – | – | – | – | IC50 [14]: < 1 µM |
| Cc1c(Cc2ccccc2)c(=O)oc2c(O)c(O)ccc12 | 20 µM (≈ 5.65 µg/mL) | 24 µM (≈ 6.78 µg/mL) | 42 µM | 10 µM | 10 µM | Ratio IC50 [9]: 2 |
| COc1cc(C(=O)Nc2nc3ccc(S(=O)(=O)N4CCOCC4)cc3s2)cc(OC)c1OC | > 100 µM | > 100 µM | 15 µM | 70 µM | > 100 µM | inhibition (Bacillus subtilis [15]): inactive |
| Nn1c(Cc2ccccc2F)nnc1SCc1cc(=O)oc2cc(O)c(O)cc12 | > 100 µM | > 100 µM | 15 µM | > 100 µM | 100 µM | Ratio IC50 [9]: 2 |
| Cc1nc(-c2c[nH]c(C(=O)O)c2)cs1 | > 100 µM | > 100 µM | 12 µM | > 100 µM | > 100 µM | – |
| Cc1noc(NS(=O)(=O)c2ccc(NC(=O)CSc3nnc(-c4ccccc4)c(-c4ccccc4)n3)cc2)c1C | 50 µM (≈ 28.6 µg/mL) | 75 µM (≈ 43 µg/mL) | 47 µM | 68 µM | 61 µM | MIC [4]: 57.3 mg/L (≈ 100 µM); MIC (Bacillus subtilis [5]): > 60 mg/L; MIC (Staphylococcus aureus [6]): 43 mg/L (≈ 75.1 µM); MIC (Enterococcus faecalis [7]): > 60 mg/L; MIC (Enterococcus faecalis [8]): > 60 mg/L; MIC (Priestia megaterium): 57.3 mg/L (≈ 100 µM); MIC (Bacillus licheniformis): 57.3 mg/L (≈ 100 µM); MIC (Bacillus thuringiensis): 57.3 mg/L (≈ 100 µM); MIC (Bacillus cereus): 57.3 mg/L (≈ 100 µM); inhibition (Bacillus subtilis [10]): inactive; MIC (Staphylococcus aureus [11]): 57.3 mg/L (≈ 100 µM); MIC (Escherichia coli [12]): > 60 mg/L; MIC (Escherichia coli [13]): 28.7 mg/L (≈ 50.1 µM) |
| Cc1c(CCC(=O)O)c(=O)oc2c(C)c(OCc3ccc(Br)cc3F)ccc12 | 10 µM (≈ 4.49 µg/mL) | > 100 µM | 180 µM | > 100 µM | 25 µM | MIC [4]: 5.6 mg/L (≈ 12.5 µM); MIC (Bacillus subtilis [5]): 4.2 mg/L (≈ 9.35 µM); MIC (Staphylococcus aureus [6]): 11.2 mg/L (≈ 24.9 µM); MIC (Enterococcus faecalis [7]): > 45 mg/L; MIC (Enterococcus faecalis [8]): > 45 mg/L; MIC (Priestia megaterium): > 45 mg/L; MIC (Bacillus licheniformis): 2.8 mg/L (≈ 6.23 µM); MIC (Bacillus thuringiensis): 2.8 mg/L (≈ 6.23 µM); MIC (Bacillus cereus): 2.8 mg/L (≈ 6.23 µM); Ratio IC50 [9]: 2; inhibition (Bacillus anthracis [16]): 16%; inhibition (Bacillus anthracis [17]): Active; inhibition (Bacillus anthracis [18]): Active; Ki [19]: 8 µM; inhibition (Bacillus subtilis [10]): inactive; Activity (Bacillus anthracis [20]): Active; MIC (Staphylococcus aureus [11]): > 45 mg/L; MIC (Escherichia coli [12]): > 45 mg/L; MIC (Escherichia coli [13]): > 45 mg/L |
| CCOc1ccccc1C(=O)Nc1nc2ccc(S(N)(=O)=O)cc2s1 | > 100 µM | > 100 µM | 56 µM | 10 µM | > 100 µM | inhibition (Bacillus subtilis [15]): inactive |
| CCC1(C)Cc2ccccc2-c2[nH]c3nnc(S)n3c(=O)c21 (centres undefined) | 30 µM (≈ 9.37 µg/mL) | > 100 µM | > 100 µM | 80 µM | 27 µM | – |

Reference: ChEMBL document CHEMBL1152954, “Discovery, characterization and comparison of inhibitors of Bacillus anthracis and Staphylococcus aureus replicative DNA helicases” (Bioorg Med Chem, 2009)
